Laboratory results reported in PubChem BioAssay AID439 (The Scripps Research Institute Molecular Screening Center, 2006).
Calls of active or inactive are those of the source.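 How the source made its calls: active means compounds with EC50 at or below 10 micromolar; inactive means EC50 above 10 micromolar.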

Target: Sphingosine 1-phosphate receptor 3 (Homo sapiens) (UniProt Q99500)
Experiment: S1P3 receptor activation, EC50 – cell-based, NFAT-BLA reporter, dose response (AID 439)
Conditions: S1P3 NFAT-beta-lactamase reporter cells, FRET ratio
Outline: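 Test system: CHO cells stably expressing human S1P3, G-alpha-16, NFAT-beta-lactamase reporter | Compound: 10 concentrations, threefold steps | Incubation: 4 h compound exposure at 37 °C | Detection: BLA FRET emission ratio, 460 and 535 nm | Evaluation: EC50 from four-parameter fit, activity relative to 1 µM S1P | Controls: 1 µM S1P as 100% activation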

Sequence of Sphingosine 1-phosphate receptor 3 (Homo sapiens) (Q99500 whole entry, looked up): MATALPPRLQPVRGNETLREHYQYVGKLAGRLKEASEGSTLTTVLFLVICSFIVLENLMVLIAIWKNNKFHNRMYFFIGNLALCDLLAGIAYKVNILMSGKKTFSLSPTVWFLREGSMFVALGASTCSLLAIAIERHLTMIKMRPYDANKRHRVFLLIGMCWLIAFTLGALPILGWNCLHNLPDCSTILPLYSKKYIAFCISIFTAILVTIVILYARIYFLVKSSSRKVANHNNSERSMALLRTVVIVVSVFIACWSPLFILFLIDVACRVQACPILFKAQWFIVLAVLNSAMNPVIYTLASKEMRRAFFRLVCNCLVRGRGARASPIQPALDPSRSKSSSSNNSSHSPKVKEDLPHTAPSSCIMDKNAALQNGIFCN

Compound: CCOC(=O)C1=C(N)OC2=C(C(=O)CCC2)C1c1ccccc1OCC (stereo unspecified)
- EC50: inactive
